Entries after “also recorded” stand apart in the source; their conditions may differ.

The target of the experiment is T1, GluRδ2^Wt (Rattus norvegicus, UniProt Q63226).
T1 sequence (Q63226 24-1007): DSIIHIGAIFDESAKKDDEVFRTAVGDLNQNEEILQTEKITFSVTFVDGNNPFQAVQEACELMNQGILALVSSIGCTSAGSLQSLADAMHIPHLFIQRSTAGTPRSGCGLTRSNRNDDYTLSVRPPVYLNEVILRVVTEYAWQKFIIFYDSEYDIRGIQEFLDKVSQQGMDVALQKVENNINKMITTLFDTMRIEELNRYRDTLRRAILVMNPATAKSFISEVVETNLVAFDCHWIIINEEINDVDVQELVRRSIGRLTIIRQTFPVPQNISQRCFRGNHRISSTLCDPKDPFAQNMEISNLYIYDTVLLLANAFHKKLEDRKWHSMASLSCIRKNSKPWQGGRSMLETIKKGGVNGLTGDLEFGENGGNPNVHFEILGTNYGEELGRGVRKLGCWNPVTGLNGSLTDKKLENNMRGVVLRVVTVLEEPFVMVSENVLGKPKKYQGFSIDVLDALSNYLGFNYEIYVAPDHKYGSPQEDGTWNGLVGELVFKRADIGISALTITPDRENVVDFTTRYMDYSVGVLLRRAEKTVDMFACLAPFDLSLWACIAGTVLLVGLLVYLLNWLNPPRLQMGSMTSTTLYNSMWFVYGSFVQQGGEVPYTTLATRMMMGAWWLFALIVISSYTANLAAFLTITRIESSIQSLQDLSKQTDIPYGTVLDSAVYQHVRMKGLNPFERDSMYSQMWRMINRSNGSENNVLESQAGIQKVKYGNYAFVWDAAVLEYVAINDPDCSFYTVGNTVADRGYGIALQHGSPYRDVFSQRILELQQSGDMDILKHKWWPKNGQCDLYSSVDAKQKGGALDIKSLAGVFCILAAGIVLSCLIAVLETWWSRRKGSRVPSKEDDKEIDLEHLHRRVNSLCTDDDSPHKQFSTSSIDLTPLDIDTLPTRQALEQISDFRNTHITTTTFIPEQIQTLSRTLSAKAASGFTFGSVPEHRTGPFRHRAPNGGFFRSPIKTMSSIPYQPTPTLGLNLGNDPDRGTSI
Kind of experiment: Two-electrode voltage-clamp recordings in Xenopus oocytes expressing GluRδ2^Wt. The experiment is classed as cell-based. Put shortly: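 Oocytes injected with wild-type receptor cRNA the day after excision and collagenase treatment. Two-electrode voltage clamp at −40 mV and 23°C, 24–72 h post-injection. Bath: 90 mM NaCl, 3 mM KCl, 0.5 mM BaCl2, 10 mM HEPES, pH 7.6. Ba2+ was replaced by 0.5 mM Mg2+, Zn2+, Mn2+, Sr2+ or Ca2+, or Ca2+ was raised stepwise. Choline or NMDG chloride kept osmolarity and Cl− constant. Baseline was current without Ca2+.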
A general note: In two-electrode clamp one electrode senses voltage and the other passes current.

For `[Ca+2]` [Ca^2+, calcium], where the note is “0.5 mM Ba^2+ exchanged with 0.5 mM of the divalent cation”, the “effect of divalent cation on currents at GluRδ2^Wt” value is on record as “no changes were observed”. Also, the “effect of extracellular Ca^2+ on baseline currents at GluRδ2^Wt” value (increasing concentrations of Ca^2+) is “insensitive; also recorded: did not induce current”.

The values above are taken from PMC2806602 (The Journal of neuroscience : the official journal of the …, 2009).
